Data reported in ChEMBL document CHEMBL1127024, “Synthetic and computer-assisted analysis of the structural requirements for selective, high-affinity ligand binding to diazepam-insensitive benzodiazepine receptors” (J Med Chem, 1993).

Tests used:
Format in all cases: protein-complex assay
[1] = target: GABA-A receptor; anion channel; experiment: Binding affinity for Diazepam insensitive (DI) isoform of the benzodiazepine (Bz) binding site on GABAA receptors
Procedure, shortened: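 Adult male Sprague-Dawley rat cerebellar membranes (~100 µg; homogenised in 50 mM Tris-citrate pH 7.8, washed by repeated 20000g spins at 4 °C). Incubated 60 min at 0-4 °C, GF/B filtration, scintillation counting. Duplicate assays; Ki.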

[2] = target: GABA-A receptor; anion channel; experiment: Binding affinity for Diazepam sensitive (DS) isoform of the benzodiazepine (Bz) binding site on GABAA receptors
[3] = target: GABA-A receptor; anion channel (Rattus norvegicus) (UniProt O09028+P15431+P18506+P18508+P19969+P20236+P23574+P23576+P28471+P28473+P30191+P62813+P63079+P63138+Q91ZM7+Q9ES14); experiment: Ratio of binding affinity against DI Bz receptor to that of DS Bz receptor

Row | Compound | Ki [1] [nM] | Ki [2] [nM] | Ratio [3]
1 | CC(C)(C)OC(=O)c1ncn2c1C1CCCN1C(=O)c1c-2ccc(F)c1Cl (centres undefined) | 23.6 | 1 | 24
2 | CC(C)(C)OC(=O)c1ncn2c1C1CCCN1C(=O)c1cc(Cl)ccc1-2 (centres undefined) | 26.8 | 65.2 | 0.4
3 | CCC(CC)OC(=O)c1ncn2c1CN(C)C(=O)c1cc(Cl)ccc1-2 | – | – | 4.6
4 | Cc1noc(-c2ncn3c2CN(Cc2ccccc2)C(=O)c2c(Cl)cccc2-3)n1 | – | 7.5 | 101
5 | CN1Cc2c(C(=O)OC(C)(C)C)ncn2-c2ccsc2C1=O | – | – | 13
6 | CCOC(=O)c1ncn2c1[C@@H]1CCCN1C(=O)c1ccccc1-2 | – | – | 50
7 | O=C(OCC1CC1)c1ncn2c1C1CCCN1C(=O)c1cc(Cl)ccc1-2 (centres undefined) | 81 | 378 | 0.22
8 | COC(=O)c1ncn2c1CN(C)C(=O)c1sccc1-2 | – | – | 58
9 | CC(C)OC(=O)c1ncn2c1CN(C)C(=O)c1cc(Cl)ccc1-2 | – | – | 0.8
10 | CCOC(=O)c1ncn2c1CN(Cc1ccccc1)C(=O)c1cc(Cl)ccc1-2 | 10.9 | 13.7 | 0.8
11 | CCOC(=O)c1ncn2c1CN(Cc1ccccc1)C(=O)c1ccccc1-2 | 112 | 1.5 | 75
12 | CN1Cc2c(C(=O)OCC(C)(C)C)ncn2-c2ccc(Cl)cc2C1=O | – | – | 0.67
13 | CC(C)(C)OC(=O)c1ncn2c1C1CCN1C(=O)c1cc(F)ccc1-2 (centres undefined) | 16.9 | 1.8 | 9
14 | CCOC(=O)c1ncn2c1C1CCCN1C(=O)c1c(Cl)cccc1-2 (centres undefined) | 68.8 | 0.2 | 344
15 | CC(C)(C)OC(=O)c1ncn2c1C1CCCN1C(=O)c1c(Br)cccc1-2 (centres undefined) | 10 | 0.5 | 20
16 | O=C(OCC1CC1)c1ncn2c1C1CCN1C(=O)c1c(Cl)cccc1-2 (centres undefined) | 55 | 0.1 | 554
17 | CCOC(=O)c1ncn2c1CN(C)C(=O)c1c(F)cccc1-2 | 102 | 0.8 | 128
18 | CCOC(=O)c1ncn2c1CN(C)C(=O)c1c(Cl)cccc1-2 [SARMAZENIL] | 20 | 0.2 | 100
19 | CCCOC(=O)c1ncn2c1CN(C)C(=O)c1sccc1-2 | – | – | 27
20 | CCCOC(=O)c1ncn2c1CN=C(c1ccccc1Cl)c1cc(Cl)ccc1-2 | 1020 | 1.9 | 539
21 | CCOC(=O)c1ncn2c1CN(C)C(=O)c1ccc(Cl)cc1-2 | > 10000 | > 1000 | –
22 | CCOC(=O)c1ncn2c1C1CCN1C(=O)c1c(Cl)cccc1-2 (centres undefined) | 34 | 0.2 | 170

Row | Compound | Ki [1] [nM] | Ki [2] [nM] | Ratio [3]
23 | CCOC(=O)c1ncn2c1CN(Cc1ccccc1)C(=O)c1c(Cl)cccc1-2 | 20.2 | 0.4 | 51
24 | CN1Cc2c(C(=O)OCCC(C)(C)C)ncn2-c2ccc(Cl)cc2C1=O | > 1000 | – | –
25 | C=CCN1Cc2c(C(=O)OCC)ncn2-c2ccccc2C1=O | 1130 | 39.2 | 29
26 | Cc1noc(-c2ncn3c2CN(Cc2ccccc2)C(=O)c2ccccc2-3)n1 | > 10000 | 907 | –
27 | COc1cccc2c1C(=O)N1CCCC1c1c(C(=O)OC(C)(C)C)ncn1-2 (centres undefined) | 259 | 5.1 | 51
28 | O=C(OC1CCCCC1)c1ncn2c1C1CCCN1C(=O)c1cc(Cl)ccc1-2 (centres undefined) | 165 | 391 | 0.42
29 | CCOC(=O)c1ncn2c1CN(C)C(=O)c1cccc(Cl)c1-2 | > 10000 | > 1000 | –
30 | CN1Cc2c(C(=O)OCC3CC3)ncn2-c2ccc(Cl)cc2C1=O | – | – | 4.1
31 | COC(=O)c1ncn2c1CN(C)C(=O)c1ccccc1-2 | 1410 | – | 224
32 | CN1Cc2c(C(=O)OC(C)(C)C)ncn2-c2ccccc2C1=O | – | – | 19.2
33 | CCOC(=O)c1ncn2c1CN(C)C(=O)c1ccccc1-2 | – | – | 165
34 | Cc1nnc(-c2ncn3c2CN(Cc2ccccc2)C(=O)c2ccccc2-3)o1 | > 10000 | 1210 | –
35 | CCOC(=O)c1ncn2c1C1CCCN1C(=O)c1cc(Cl)ccc1-2 (centres undefined) | – | – | 0.7
36 | COC(=O)c1ncn2c1CN(C)C(=O)c1cc(F)ccc1-2 [FLUMAZENIL METHYLESTER] | 239 | 3.1 | 77
37 | CN1Cc2c(C(=O)OC(C)(C)C)ncn2-c2ccc(Cl)cc2C1=O | – | – | 0.4
38 | CCOC(=O)c1ncn2c1[C@H]1CCCN1C(=O)c1ccccc1-2 | > 1000 | > 100 | –
39 | CCCOC(=O)c1ncn2c1CN(C)C(=O)c1cc(Cl)ccc1-2 | – | – | 1.3
40 | CCc1cccc2c1C(=O)N1CCCC1c1c(C(=O)OC(C)(C)C)ncn1-2 (centres undefined) | 164 | 1 | 164
41 | CCCOC(=O)c1nc(C)n2c1CN=C(c1ccccc1Cl)c1cc(Cl)ccc1-2 | – | 2.2 | –
42 | Cc1noc(-c2ncn3c2CN(Cc2ccccc2)C(=O)c2cc(Cl)ccc2-3)n1 | 115 | 88.4 | 1.3
43 | CC(C)(C)OC(=O)c1ncn2c1C1CCN1C(=O)c1c(Cl)cccc1-2 (centres undefined) | – | 1.1 | 14
44 | Cc1nnc2n1-c1ccc(Cl)cc1C(c1ccccc1Cl)=NC2 [TRIAZOLAM] | 2090 | 0.8 | 2610
